Screens from PubChem.
Only some compounds are listed: those with a hit (about 1.9% of all), similar ones and a draw of the others.
UBC9 SUMO inh: inhibitors of in vitro SUMOylation cascade, primary screen, biochemical, HTRF, uHTS; SUMO-conjugating enzyme UBC9 (Homo sapiens), P63279; HTRF SUMOylation assay, SAE1/SAE2 + UBC9; inhibition, % at 35 µM; 0.36% of 290,000 active; AID 2006, 2009; in the data active = inhibition above about 50%, passing the limit was not always enough
Target sequence (P63279 whole entry, looked up): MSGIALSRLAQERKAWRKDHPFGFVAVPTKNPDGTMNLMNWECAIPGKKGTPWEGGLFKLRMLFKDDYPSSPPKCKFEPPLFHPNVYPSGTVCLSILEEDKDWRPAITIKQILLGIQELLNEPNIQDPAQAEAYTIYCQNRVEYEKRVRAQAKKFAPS
STEP inh: STEP phosphatase inhibitors, primary screen, biochemical, fluorescence intensity, uHTS; Tyrosine-protein phosphatase non-receptor type 5 (Homo sapiens), P54829; recombinant STEP, OMFP fluorogenic substrate; inhibition, % at 20 µM; 0.25% of 360,000 active; AID 588621, 2011;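 active = inhibition at 20 µM, scaled per plate between control wells, above about 37%, limit read from the data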;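 also: 0% = DMSO with enzyme and substrate and 100% = substrate only without enzyme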
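Material: STEP (striatal-enriched tyrosine phosphatase) enzyme, cell-free | Medium: 50 mM Bis-Tris pH 6.0 with 2.5 mM DTT and 0.005% Tween 20 | Read-out: Percent inhibition scaled to no-enzyme and uninhibited-enzyme controls, plate-pattern corrected | Signal: Fluorescence read at 480 nm ex / 540 nm em | Times: 20 min reaction, room temperature, in the dark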
Scp-1 inhibitor: Scp-1 phosphatase inhibitors, primary screen, biochemical, colorimetric, uHTS; AID 493091, 2011; Recombinant Scp1, phosphopeptide, malachite green phosphate absorbance; 0.88% of 340,000 active; inhibition, % at 20 µM;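 active = inhibition above about 50% at 20 µM, limit read from the data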;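 also: plate controls were DMSO wells with enzyme for no effect and wells lacking enzyme for full effect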
Target sequence (Q9GZU7 76-261 limits assumed): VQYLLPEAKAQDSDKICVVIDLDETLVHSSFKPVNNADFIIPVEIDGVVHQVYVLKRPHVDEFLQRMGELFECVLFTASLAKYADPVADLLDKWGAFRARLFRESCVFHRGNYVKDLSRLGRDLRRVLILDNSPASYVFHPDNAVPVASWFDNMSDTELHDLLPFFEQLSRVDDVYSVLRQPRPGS
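Times: enzyme reaction 45 min at room temperature, colour 5 min, stabilisation 30 min. Material: SCP-1 catalytic fragment, aa 76-261. Medium: Acidic Tris acetate buffer with magnesium and detergent. Signal: colorimetric free-phosphate detection, absorbance 630 nm. Read-out basis: % inhibition of SCP-1 phosphate liberation. Reagent: Phosphorylated 17-residue peptide substrate.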
SUMO1-SIM PPI: modulators of SUMO1 protein-protein interactions, primary screen, biochemical, uHTS | Small ubiquitin-related modifier 1 (Homo sapiens), P63165 | SUMO1 binding to a labelled peptide, TR-FRET, 1 h | inhibition, % at 20 µM | 0.33% of 360,000 active | AID 602429, 2012; in the data active = inhibition above about 37%
Target sequence (P63165 whole entry, looked up): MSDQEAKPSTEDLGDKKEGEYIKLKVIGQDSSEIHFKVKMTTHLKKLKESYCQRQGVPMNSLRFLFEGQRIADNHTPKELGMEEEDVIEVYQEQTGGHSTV
LMPTP inh: LMPTP phosphatase inhibitors, primary screen, biochemical, fluorescence intensity, uHTS. recombinant LMPTP-A, OMFP fluorogenic substrate. inhibition, % at 20 µM. 0.22% of 360,000 active. AID 651560, 2012;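 active = compounds that cut the enzyme signal by at least half of the control window in the single-dose screen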;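 also: plate controls were DMSO wells with enzyme plus substrate for no effect and substrate without enzyme for full effect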
Target sequence (P24666 whole entry, looked up): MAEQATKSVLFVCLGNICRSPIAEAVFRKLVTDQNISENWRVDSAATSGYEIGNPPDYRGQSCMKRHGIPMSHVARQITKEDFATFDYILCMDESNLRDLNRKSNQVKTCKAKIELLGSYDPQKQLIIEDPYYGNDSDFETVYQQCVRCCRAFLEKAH
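Assay system: LMPTP-A phosphatase enzyme | Input: 0.625 nM enzyme | Also added: Fluorogenic phosphatase substrate OMFP at 400 µM final | Compound dosing: One test concentration per compound, 20 µM, with 3% DMSO overall | Schedule: 50 min enzyme reaction at room temperature, protected from light | Signal: Fluorescence intensity | Benchmarks: no-enzyme and uninhibited controls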
DNMT1 inh: human DNMT1 methyltransferase inhibitors, primary screen, biochemical, molecular beacon, fluorescence, HinP1I cleavage, uHTS. DNA (cytosine-5)-methyltransferase 1 (Homo sapiens), P26358. inhibition (reported as % activation of signal), % at 10 µM. 0.83% of 360,000 active. AID 588458, 2011; in the data active = inhibition above about 50%
Scp1 confirm: Scp-1 phosphatase inhibitors, retest, confirmation, biochemical, colorimetric, single concentration | shares compounds with Scp-1 inhibitor | recombinant SCP-1 catalytic domain, phosphate release, malachite green absorbance | inhibition, % at 20 µM | 61% of 2,500 active | AID 540281, 2011;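 also: plate controls were DMSO with enzyme for no effect and buffer wells lacking enzyme for full effect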
MG interference: colorimetric readout interference by compounds, confirmation, artefact control for Scp-1 inhibitor project, biochemical, single concentration; apparent inhibition (interference), % at 20 µM; 2,500 tested, under 10 active; Colorimetric interference counterscreen, malachite green absorbance 630 nm; shares compounds with Scp-1 inhibitor;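 also: compounds added after enzyme reaction finished so only phosphate colour detection is probed; plate controls were DMSO wells with completed Scp-1 reaction for no effect and substrate wells lacking enzyme for full effect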
Scp-1 Tm shift: Scp-1 binding by thermal shift, confirmation, orthogonal assay for Scp-1 inhibitor project, biophysical, differential scanning fluorimetry | shares compounds with Scp-1 inhibitor | Recombinant SCP1, Sypro Orange thermal shift Tm | thermal shift relative to vanadate control, % at 40 µM | 25% of 1,500 active | AID 540329, 2011;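 active = substances whose mean melting-temperature shift, as a percentage of the reference inhibitor's shift, reaches about 5.3%, limit read from the data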;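 also: 0% = Tm of DMSO wells and 100% = Tm with sodium orthovanadate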
* marks the source's active call; other numbers are inactive results; x = not tested or not shown.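 The calls were made as follows, unless noted: active = inhibition of at least 30% at 20 µM; inactive = the rest.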

SMILES	UBC9 SUMO inh	STEP inh	Scp-1 inhibitor	SUMO1-SIM PPI	LMPTP inh	DNMT1 inh	Scp1 confirm	MG interference	others
O=C(NCc1ccc2c(c1)OCO2)c1cc2c(s1)CSC2	11	-1	2	-8	3	-2	x	x
Nc1c2c(nc3ccccc13)CCCC2	0	1	-6	4	6	7	x	x
Nc1c(C(=O)NCCN2CCOCC2)c2nc3ccccc3nc2n1-c1ccc2c(c1)OCO2	20	3	-10	-13	3	-14	x	x
CC(=O)Nc1ccc(S(=O)(=O)NCC(=O)NNC(=O)COc2ccccc2Cl)cc1	x	0	-3	-1	-1	1	-25	-26
CCCS(=O)(=O)NC(=O)C1(C)CCCN(C(=O)c2cc(OC)ccc2Br)C1 (stereo not drawn)	x	3	x	2	-2	3	x	x
Cc1cc(C)c2c(N=NN3CCOCC3)[nH]nc2n1	6	-4	-6	-2	2	10	x	x
CC(=O)Nc1cc(NC(C)=O)cc(C(=O)N2CCCC3CCCCC32)c1 (stereo not drawn)	18	38	61*	17	12	39	54*	-1	Scp-1 Tm shift=5.7*
Cc1cc(C(=O)OCC(=O)NC2CCCCC2C)c2ccccc2n1 (stereo not drawn)	x	2	4	-9	-1	5	x	x
Nc1nnc(CC(=O)N/N=C/c2ccc(-c3cccc(C(=O)O)c3)o2)s1	8	1	54*	11	-2	-1	45*	-6	Scp-1 Tm shift=1
Cc1ccc(CN2CC(C(=O)Nc3ncc(C)s3)CC2=O)cc1 (stereo not drawn)	x	1	51*	0	-1	5	2	-9
Cn1ccsc1=NC(=O)c1ccc(Cl)c([N+](=O)[O-])c1	17	27	54*	5	48	14	11	-19
COc1cc2c(cc1OC)CN(C(=O)/C=C/c1ccccc1[N+](=O)[O-])CC2	-4	-2	-12	-28	1	-6	x	x
Cc1ccnc(NS(=O)(=O)c2ccc(N3C(=O)c4ccccc4C3=O)cc2)n1	-8	0	-3	-18	-1	0	x	x
O=C(COC(=O)CCCC1=NS(=O)(=O)c2ccccc2N1)Nc1ccc(Br)cc1	-11	-5	51*	-8	0	-1	-21	-19
O=C(N=C1SC2CS(=O)(=O)CC2N1c1ccccc1)c1cccc([N+](=O)[O-])c1 (stereo not drawn)	x	6	-1	-6	-1	-2	x	x
CCCN1C(=O)c2cc(C(=O)NC3CCCCCC3)ccc2C1O (stereo not drawn)	-2	-1	60*	-1	-2	7	-13	-6
CCCNC(=O)CN1C(=O)NC2(CCCc3cc(OC)ccc32)C1=O (stereo not drawn)	15	-2	-6	3	-1	4	x	x
CC1(C2CC2)NC(=O)N(CC(=O)Nc2ccc(Cl)c([N+](=O)[O-])c2)C1=O (stereo not drawn)	x	1	4	-29	-1	4	x	x
CCOC(=O)c1cc(C#N)c(SCC(N)=O)[nH]c1=O	10	0	15	7	11	10	x	x
Cc1c(Cl)cnn1CC(=O)NC1C(=O)N2C(C(=O)O)=C(CSc3nnnn3C)CSC12 (stereo not drawn)	-1	8	47	6	0	12	x	x
COc1ccc(NC(=O)COc2ccc(/C=N/NC(=O)c3cccnc3)cc2OC)cc1	6	-2	-6	-13	-1	7	x	x
COc1cccc(CNC(=O)CCSCc2ccccc2F)c1	10	2	-3	0	0	-2	x	x
O=C(CSc1nnc(SCc2ccccc2Cl)s1)N/N=C/c1c[nH]c2ccccc12	-13	-3	-1	1	2	17	x	x
O=C(Oc1ccccc1C(=O)N1CCOCC1)c1ccc(F)cc1	-1	2	97*	4	2	0	0	-5
COc1ccccc1C(=O)Nc1c2c(nn1-c1cccc(C)c1C)CS(=O)(=O)C2	30	22	73*	18	-1	4	46*	-14	Scp-1 Tm shift=-12
SMILES	UBC9 SUMO inh	STEP inh	Scp-1 inhibitor	SUMO1-SIM PPI	LMPTP inh	DNMT1 inh	Scp1 confirm	MG interference	others
CC(C)C[C@H](NC(=O)c1nc[nH]c1C(=O)NCCCCCN)C(=O)OCc1ccccc1	x	2	0	2	-1	7	x	x
CCCn1c(N2CCN(CC(=O)c3c[nH]c4ccccc34)CC2)nc2c1c(=O)[nH]c(=O)n2C	-17	-2	99*	1	-3	-7	-11	-7
O=C(CN1C(=O)N/C(=C\c2ccccc2OCc2ccc(C(=O)O)cc2)C1=O)Nc1ccc(F)cc1	1	7	70*	-17	1	-2	65*	-20	Scp-1 Tm shift=-3
Cc1noc(C)c1NC(=O)N(C)C[C@H]1Oc2c(cccc2N(C)C)C(=O)N([C@H](C)CO)C[C@@H]1C	x	-4	74*	1	-1	4	17	2
C[C@@H]1CN([C@@H](C)CO)C(=O)c2cc(NS(C)(=O)=O)ccc2O[C@@H]1CN(C)S(=O)(=O)c1ccccc1	x	1	50*	-7	0	1	9	-22
Cc1nnc(NC(=O)CCSCCC(=O)Nc2nnc(C)s2)s1	0	0	82*	28	1	32	74*	-8	Scp-1 Tm shift=2
Cc1ccc(S(=O)(=O)NC(C)CCc2ccccc2)cc1C(N)=O (stereo not drawn)	16	0	-2	0	-1	1	-4	-11
CC(=O)COc1ccc2oc(=O)cc(-c3cc4ccccc4o3)c2c1	18	3	-8	-39	4	-4	x	x
C[n+]1ccccc1/C=C/c1ccc(C#N)cc1	3	-2	99*	-8	-4	-2	89*	-11	Scp-1 Tm shift=-1
